Activity calls are given as the source filed them. The calls are words filed in the database; no cut-off is given here.
Legend:
[1] = biological target: Cyclin-dependent kinase 6 (Homo sapiens, UniProt Q00534); test: Inhibition of CDK6 (unknown origin)
[2] = biological target: Mitogen-activated protein kinase 3 (Homo sapiens) (UniProt P27361); test: Inhibition of ERK1 phosphorylation in human A2058 cells after 4 hrs by immunoblotting analysis; assay type: cell-based
Summary of the method: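 A2058 cells treated 4 h at 37 °C with 0–10000 nM compound (150, 312, 625, 1250, 2500, 5000, 10000 nM). Equal-protein lysates immunoblotted for phospho-ERK1,2 and total ERK1,2, developed by ECL. A MEK inhibitor serves as positive control.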

[3] = biological target: RAC-alpha serine/threonine-protein kinase (Homo sapiens, UniProt P31749); test: Inhibition of AKT1 (unknown origin)
[4] = biological target: Glycogen synthase kinase-3 beta (Homo sapiens, UniProt P49841); test: Inhibition of GSK3beta (unknown origin)
[5] = biological target: Mitogen-activated protein kinase 1 (Mus musculus) (UniProt P63085); test: Inhibition of inactive ERK2 (mouse) coupled with human MEK1 using IMAP peptide substrate after 30 mins by coupled ERK2 assay
[6] = biological target: Hepatocyte growth factor receptor (Homo sapiens, UniProt P08581); test: Inhibition of MET (unknown origin)
[7] = biological target: Serine/threonine-protein kinase Chk1 (Homo sapiens, UniProt O14757); test: Inhibition of CHK1 (unknown origin)
[8] = biological target: Cyclin-dependent kinase 4 (Homo sapiens, UniProt P11802); test: Inhibition of CDK4 (unknown origin)
Sequence of Cyclin-dependent kinase 4 (P11802 whole entry): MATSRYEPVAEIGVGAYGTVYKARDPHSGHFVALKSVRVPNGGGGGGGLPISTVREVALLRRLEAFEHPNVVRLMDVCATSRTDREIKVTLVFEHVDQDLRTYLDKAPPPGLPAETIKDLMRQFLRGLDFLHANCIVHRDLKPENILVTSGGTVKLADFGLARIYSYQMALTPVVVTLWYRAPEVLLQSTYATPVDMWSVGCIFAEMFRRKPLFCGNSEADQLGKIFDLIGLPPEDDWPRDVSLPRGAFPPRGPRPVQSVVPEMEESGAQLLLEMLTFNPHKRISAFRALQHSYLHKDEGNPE

A2058 [9] = test: Inhibition of RSK phosphorylation in human A2058 cells after 4 hrs by immunoblotting analysis; assay type: cell-based
[10] = biological target: Casein kinase I isoform delta (Homo sapiens, UniProt P48730); test: Inhibition of CSNK1D (unknown origin)
CHL-1 = test: Cytotoxicity against human CHL-1 cells expressing wild type BRAF after 3 days by proliferation assay; assay type: functional, cell-based; conditions: CHL-1, 72 h
A2058 [11] = test: Cytotoxicity against human A2058 cells expressing BRAF mutant after 3 days by proliferation assay; assay type: functional, cell-based; conditions: A2058, 72 h
Summary of the method: (§1)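 A2058, Colo-205 (2000 cells/well) or A375SM (1500 cells/well) in RPMI1640 with 10% FBS and penicillin–streptomycin, on collagen-coated plates. Cells attach for 2 h, then compound is added in DMSO (final 1.0% or 0.1%). Incubated 3 days at 37 °C, 5% CO2. Viability read by CellTiter-Glo luminescence.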

[12] = biological target: Cyclin-dependent kinase 2 (Homo sapiens, UniProt P24941); test: Inhibition of CDK2 (unknown origin)
COLO 205 = test: Cytotoxicity against human COLO205 cells expressing BRAF mutant after 3 days by proliferation assay; assay type: functional, cell-based; conditions: COLO 205, 72 h; summary of the method: as §1
[13] = biological target: Mitogen-activated protein kinase 11 (Homo sapiens, UniProt Q15759); test: Inhibition of p38beta (unknown origin)
[14] = biological target: Protein kinase C alpha type (Homo sapiens, UniProt P17252); test: Inhibition of PKCA (unknown origin)
[15] = biological target: Epidermal growth factor receptor (Homo sapiens, UniProt P00533); test: Inhibition of EGFR (unknown origin)
Sequence of Epidermal growth factor receptor (P00533 whole entry): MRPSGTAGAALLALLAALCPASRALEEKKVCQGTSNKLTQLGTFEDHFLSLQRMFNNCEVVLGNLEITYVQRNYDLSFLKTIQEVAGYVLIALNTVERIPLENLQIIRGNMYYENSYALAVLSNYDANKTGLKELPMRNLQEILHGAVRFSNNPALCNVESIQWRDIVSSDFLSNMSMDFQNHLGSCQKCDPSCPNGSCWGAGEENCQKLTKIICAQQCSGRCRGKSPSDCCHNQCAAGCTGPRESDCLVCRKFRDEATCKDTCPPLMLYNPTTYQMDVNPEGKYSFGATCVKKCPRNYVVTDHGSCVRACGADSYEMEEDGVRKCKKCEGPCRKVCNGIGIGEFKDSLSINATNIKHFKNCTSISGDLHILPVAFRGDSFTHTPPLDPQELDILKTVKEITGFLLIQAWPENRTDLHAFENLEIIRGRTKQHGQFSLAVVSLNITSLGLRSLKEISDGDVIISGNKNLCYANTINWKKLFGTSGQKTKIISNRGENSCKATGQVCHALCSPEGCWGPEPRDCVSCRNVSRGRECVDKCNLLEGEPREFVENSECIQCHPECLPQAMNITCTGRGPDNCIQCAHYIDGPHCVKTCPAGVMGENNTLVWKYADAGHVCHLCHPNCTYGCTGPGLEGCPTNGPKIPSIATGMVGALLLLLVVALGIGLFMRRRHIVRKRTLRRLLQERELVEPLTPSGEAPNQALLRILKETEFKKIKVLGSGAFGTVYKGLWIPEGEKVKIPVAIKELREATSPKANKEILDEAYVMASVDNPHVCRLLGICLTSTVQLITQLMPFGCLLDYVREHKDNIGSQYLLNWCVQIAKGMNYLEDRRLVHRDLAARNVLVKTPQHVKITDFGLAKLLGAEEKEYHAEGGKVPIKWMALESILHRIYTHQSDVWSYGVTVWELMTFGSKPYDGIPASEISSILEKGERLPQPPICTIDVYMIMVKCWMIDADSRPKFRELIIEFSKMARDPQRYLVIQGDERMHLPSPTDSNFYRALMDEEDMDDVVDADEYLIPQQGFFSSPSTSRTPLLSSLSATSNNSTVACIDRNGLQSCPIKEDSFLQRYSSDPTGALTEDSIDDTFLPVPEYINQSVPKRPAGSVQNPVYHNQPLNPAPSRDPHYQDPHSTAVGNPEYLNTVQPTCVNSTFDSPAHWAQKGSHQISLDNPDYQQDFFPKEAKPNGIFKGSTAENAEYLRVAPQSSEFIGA

[16] = biological target: Serine/threonine-protein kinase B-raf (Homo sapiens, UniProt P15056); test: Inhibition of B-RAF (unknown origin)
[17] = biological target: Dual specificity mitogen-activated protein kinase kinase 1 (Homo sapiens, UniProt Q02750); test: Inhibition of MEK1 (unknown origin)
[18] = biological target: Insulin-like growth factor 1 receptor (Homo sapiens, UniProt P08069); test: Inhibition of IGF1R (unknown origin)
[19] = Cytotoxicity against human A375SM cells expressing BRAF mutant after 3 days by proliferation assay; assay type: functional, cell-based; conditions: A375-SM, 72 h; summary of the method: as §1
[20] = biological target: T1, Mitogen-activated protein kinase 1 (Homo sapiens, UniProt P28482); test: Binding to unphosphorylated ERK2 (unknown origin) by temperature dependent fluorescence (TdF) assay
T1 sequence (P28482 whole entry): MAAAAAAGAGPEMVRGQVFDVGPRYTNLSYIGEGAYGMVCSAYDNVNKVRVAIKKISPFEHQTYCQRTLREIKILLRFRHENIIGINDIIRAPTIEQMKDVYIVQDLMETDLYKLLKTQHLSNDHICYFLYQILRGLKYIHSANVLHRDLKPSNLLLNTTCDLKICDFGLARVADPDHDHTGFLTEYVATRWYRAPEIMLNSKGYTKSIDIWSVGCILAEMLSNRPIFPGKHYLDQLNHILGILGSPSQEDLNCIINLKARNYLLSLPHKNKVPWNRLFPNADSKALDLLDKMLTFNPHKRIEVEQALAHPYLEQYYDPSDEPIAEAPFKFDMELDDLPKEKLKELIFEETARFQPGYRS

[21] = biological target: T2, Dual specificity mitogen-activated protein kinase kinase; MEK1/2 (Homo sapiens) (UniProt P36507+Q02750); test: Binding affinity to unphosphorylated MEK (unknown origin) by temperature dependent fluorescence (TdF) assay
T2 sequence (P36507 whole entry, looked up): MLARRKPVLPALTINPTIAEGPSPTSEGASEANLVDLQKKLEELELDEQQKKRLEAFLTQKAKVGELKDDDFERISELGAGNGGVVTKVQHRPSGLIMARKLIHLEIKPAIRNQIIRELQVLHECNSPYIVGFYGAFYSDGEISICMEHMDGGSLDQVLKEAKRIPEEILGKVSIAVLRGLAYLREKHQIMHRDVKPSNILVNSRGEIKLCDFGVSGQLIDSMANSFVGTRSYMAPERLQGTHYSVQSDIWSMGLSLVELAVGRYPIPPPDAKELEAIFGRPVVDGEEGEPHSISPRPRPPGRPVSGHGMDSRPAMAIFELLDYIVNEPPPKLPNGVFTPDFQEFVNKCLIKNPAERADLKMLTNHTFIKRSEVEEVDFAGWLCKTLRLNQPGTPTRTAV
T2 sequence (Q02750 whole entry, looked up): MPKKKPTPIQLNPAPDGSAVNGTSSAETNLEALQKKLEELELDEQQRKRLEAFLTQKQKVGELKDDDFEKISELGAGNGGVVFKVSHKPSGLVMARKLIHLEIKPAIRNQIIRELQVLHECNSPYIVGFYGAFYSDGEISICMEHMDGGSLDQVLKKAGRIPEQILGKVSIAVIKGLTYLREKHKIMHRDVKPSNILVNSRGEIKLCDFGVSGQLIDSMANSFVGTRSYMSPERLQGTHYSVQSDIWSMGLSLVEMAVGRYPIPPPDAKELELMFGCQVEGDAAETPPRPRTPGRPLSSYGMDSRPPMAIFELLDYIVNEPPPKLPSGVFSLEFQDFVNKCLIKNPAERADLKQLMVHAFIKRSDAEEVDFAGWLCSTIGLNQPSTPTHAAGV

[22] = biological target: Serine/threonine-protein kinase 3 (Homo sapiens, UniProt Q13188); test: Inhibition of MST2 (unknown origin)
[23] = biological target: Rho-associated protein kinase 2 (Homo sapiens, UniProt O75116); test: Inhibition of ROCK2 (unknown origin)
[24] = biological target: Testis-specific serine/threonine-protein kinase 2 (Homo sapiens, UniProt Q96PF2); test: Inhibition of TSSK2 (unknown origin)
[25] = biological target: Tyrosine-protein kinase ABL1 (Homo sapiens, UniProt P00519); test: Inhibition of ABL (unknown origin)
Sequence of Tyrosine-protein kinase ABL1 (P00519 whole entry): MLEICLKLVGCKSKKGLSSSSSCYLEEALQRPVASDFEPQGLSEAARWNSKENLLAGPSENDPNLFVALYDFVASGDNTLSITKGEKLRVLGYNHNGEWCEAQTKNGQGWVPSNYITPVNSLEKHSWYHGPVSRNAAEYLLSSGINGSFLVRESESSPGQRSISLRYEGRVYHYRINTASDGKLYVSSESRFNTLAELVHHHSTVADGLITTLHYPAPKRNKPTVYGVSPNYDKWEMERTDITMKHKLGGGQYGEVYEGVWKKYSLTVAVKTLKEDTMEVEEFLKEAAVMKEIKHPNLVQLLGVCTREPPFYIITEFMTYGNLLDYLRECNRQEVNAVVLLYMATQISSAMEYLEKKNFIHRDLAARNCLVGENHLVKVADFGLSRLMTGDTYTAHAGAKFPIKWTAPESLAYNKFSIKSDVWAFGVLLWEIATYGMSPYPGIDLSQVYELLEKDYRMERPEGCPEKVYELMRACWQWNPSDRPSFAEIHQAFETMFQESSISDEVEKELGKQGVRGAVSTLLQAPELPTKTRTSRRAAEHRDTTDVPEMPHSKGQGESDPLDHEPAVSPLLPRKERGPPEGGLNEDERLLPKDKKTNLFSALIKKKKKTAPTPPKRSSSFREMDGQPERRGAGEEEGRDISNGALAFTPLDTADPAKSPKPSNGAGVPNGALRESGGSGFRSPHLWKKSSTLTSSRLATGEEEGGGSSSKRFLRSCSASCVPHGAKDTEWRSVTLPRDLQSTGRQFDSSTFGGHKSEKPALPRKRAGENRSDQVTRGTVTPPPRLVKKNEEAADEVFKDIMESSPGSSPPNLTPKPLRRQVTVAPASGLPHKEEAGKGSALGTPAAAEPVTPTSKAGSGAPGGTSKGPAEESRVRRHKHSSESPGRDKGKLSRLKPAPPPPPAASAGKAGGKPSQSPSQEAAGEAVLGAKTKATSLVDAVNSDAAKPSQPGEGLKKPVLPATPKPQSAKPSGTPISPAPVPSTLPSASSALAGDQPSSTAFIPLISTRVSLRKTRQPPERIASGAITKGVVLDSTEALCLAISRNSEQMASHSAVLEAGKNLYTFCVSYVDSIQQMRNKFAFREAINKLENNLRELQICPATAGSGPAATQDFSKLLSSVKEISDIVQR

[26] = biological target: Inhibitor of nuclear factor kappa-B kinase subunit beta (Homo sapiens, UniProt O14920); test: Inhibition of IKKbeta (unknown origin)
[27] = biological target: Tyrosine-protein kinase Lck (Homo sapiens, UniProt P06239); test: Inhibition of LCK (unknown origin)
[28] = biological target: Vascular endothelial growth factor receptor 1 (Homo sapiens, UniProt P17948); test: Inhibition of VEGFR1 (unknown origin)
[29] = biological target: Receptor-type tyrosine-protein kinase FLT3 (Homo sapiens, UniProt P36888); test: Inhibition of FLT3 (unknown origin)
[30] = biological target: T1, Mitogen-activated protein kinase 1; test: Binding to phosphorylated ERK2 (unknown origin) by temperature dependent fluorescence (TdF) assay
Ephrin type-B receptor 4 = Ephrin type-B receptor 4 (Homo sapiens, UniProt P54760); test: Inhibition of EPHB4 (unknown origin)
[31] = biological target: T1, Mitogen-activated protein kinase 1; test: Inhibition of activated ERK2 (unknown origin) using IMAP peptide substrate after 30 mins by activated ERK2 assay
Summary of the method: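 IMAP fluorescence-polarization assay. Started with 1 μM substrate peptide (100 nM fluorescein-labelled) and 30 μM ATP. Run 30 min, stopped with IMAP beads, read after 30 min. N = 2.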

[32] = biological target: Serine/threonine-protein kinase Nek2 (Homo sapiens, UniProt P51955); test: Inhibition of NEK2 (unknown origin)
[33] = biological target: T2, Dual specificity mitogen-activated protein kinase kinase; MEK1/2 (Homo sapiens); test: Binding affinity to phosphorylated MEK (unknown origin) by temperature dependent fluorescence (TdF) assay
[34] = biological target: Interleukin-1 receptor-associated kinase 4 (Homo sapiens, UniProt Q9NWZ3); test: Inhibition of IRAK4 (unknown origin)
[35] = biological target: Serine/threonine-protein kinase PLK3 (Homo sapiens, UniProt Q9H4B4); test: Inhibition of PLK3 (unknown origin)
[36] = biological target: Tyrosine-protein kinase JAK2 (Homo sapiens, UniProt O60674); test: Inhibition of JAK2 (unknown origin)
Sequence of Tyrosine-protein kinase JAK2 (O60674 whole entry): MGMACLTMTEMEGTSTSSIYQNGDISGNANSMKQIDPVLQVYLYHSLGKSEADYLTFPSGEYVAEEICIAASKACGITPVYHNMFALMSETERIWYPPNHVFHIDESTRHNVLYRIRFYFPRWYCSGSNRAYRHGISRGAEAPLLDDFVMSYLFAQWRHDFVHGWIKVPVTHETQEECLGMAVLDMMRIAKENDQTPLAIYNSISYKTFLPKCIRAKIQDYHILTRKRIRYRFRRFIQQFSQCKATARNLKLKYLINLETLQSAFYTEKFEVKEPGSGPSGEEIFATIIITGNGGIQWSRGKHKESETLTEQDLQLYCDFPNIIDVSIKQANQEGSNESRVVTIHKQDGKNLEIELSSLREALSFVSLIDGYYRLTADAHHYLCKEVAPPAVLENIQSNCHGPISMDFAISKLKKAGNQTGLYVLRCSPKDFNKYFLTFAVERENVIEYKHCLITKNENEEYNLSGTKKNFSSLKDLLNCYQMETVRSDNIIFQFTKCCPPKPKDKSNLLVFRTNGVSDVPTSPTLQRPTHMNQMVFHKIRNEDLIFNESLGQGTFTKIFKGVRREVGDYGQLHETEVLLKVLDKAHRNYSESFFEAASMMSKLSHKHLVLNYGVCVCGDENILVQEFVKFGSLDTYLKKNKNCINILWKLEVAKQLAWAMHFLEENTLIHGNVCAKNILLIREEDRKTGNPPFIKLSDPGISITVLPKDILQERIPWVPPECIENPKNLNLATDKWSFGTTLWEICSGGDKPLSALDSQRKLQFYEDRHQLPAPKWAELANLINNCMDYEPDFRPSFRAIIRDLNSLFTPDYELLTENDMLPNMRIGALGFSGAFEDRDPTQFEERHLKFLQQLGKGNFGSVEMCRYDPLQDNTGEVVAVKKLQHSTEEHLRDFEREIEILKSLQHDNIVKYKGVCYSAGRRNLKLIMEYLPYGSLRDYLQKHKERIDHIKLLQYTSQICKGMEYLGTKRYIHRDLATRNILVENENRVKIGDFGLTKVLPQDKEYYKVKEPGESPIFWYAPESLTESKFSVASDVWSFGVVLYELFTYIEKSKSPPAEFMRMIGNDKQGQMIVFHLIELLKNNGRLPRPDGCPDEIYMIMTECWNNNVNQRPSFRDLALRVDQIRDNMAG

[37] = biological target: Ribosomal protein S6 kinase alpha-3 (Homo sapiens, UniProt P51812); test: Inhibition of RSK2 (unknown origin)

CC(=O)c1ccc(N2CCN(C(=O)CN3CC[C@@H](C(=O)Nc4ccc(O)c(Cl)c4)C3)CC2)cc1
IC50 [1]: > 50 µM
inhibition [2]: Dose-dependent effect
IC50 [3]: > 30 µM
IC50 [4]: > 50 µM
IC50 [5]: 0.36 µM
IC50 [6]: > 30 µM
IC50 [7]: > 30 µM
IC50 [8]: > 50 µM
inhibition (A2058 [9]): Dose-dependent effect
IC50 [10]: > 30 µM
IC50 (CHL-1): > 100 µM
IC50 (A2058 [11]): 28.8 µM
IC50 [12]: > 50 µM
IC50 (COLO 205): 10.8 µM
IC50 [13]: > 50 µM
IC50 [14]: > 30 µM
IC50 [15]: > 50 µM
IC50 [16]: > 30 µM
IC50 [17]: > 20 µM
IC50 [18]: > 30 µM
IC50 [19]: 11.5 µM
Kd [20]: 0.05 µM
Activity [21]: inactive
IC50 [22]: > 30 µM
IC50 [23]: > 30 µM
IC50 [24]: > 30 µM
IC50 [25]: > 30 µM
IC50 [26]: > 30 µM
IC50 [27]: > 30 µM
IC50 [28]: > 50 µM
IC50 [29]: > 30 µM
Kd [30]: 0.14 µM
IC50 (Ephrin type-B receptor 4): > 30 µM
IC50 [31]: 2.6 µM
IC50 [32]: > 30 µM
Activity [33]: inactive
IC50 [34]: > 30 µM
IC50 [35]: > 30 µM
IC50 [36]: > 30 µM
IC50 [37]: 27 µM

Source: ChEMBL document CHEMBL3351461, “Discovery of novel, dual mechanism ERK inhibitors by affinity selection screening of an inactive kinase” (J Med Chem, 2014)
